OX1R antag-1 – OX1R (HCRTR1) antagonists, primary screen, fluorescence, CHO/OX1R cells, Fluo-8 calcium, orexin A. Fluo-8 calcium fluorescence. 330,000 tested, 0.43% active. AID 434989, 2010. inhibition, % at 5 µM;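 active means inhibition above its plate's threshold, mean inhibition of all tested compounds on the plate plus 3 SD, cut at about 37% in these data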;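 further: 0% = orexin A challenge wells and 100% = SB-334867-A antagonist wells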
Target sequence (O43613 whole entry, looked up): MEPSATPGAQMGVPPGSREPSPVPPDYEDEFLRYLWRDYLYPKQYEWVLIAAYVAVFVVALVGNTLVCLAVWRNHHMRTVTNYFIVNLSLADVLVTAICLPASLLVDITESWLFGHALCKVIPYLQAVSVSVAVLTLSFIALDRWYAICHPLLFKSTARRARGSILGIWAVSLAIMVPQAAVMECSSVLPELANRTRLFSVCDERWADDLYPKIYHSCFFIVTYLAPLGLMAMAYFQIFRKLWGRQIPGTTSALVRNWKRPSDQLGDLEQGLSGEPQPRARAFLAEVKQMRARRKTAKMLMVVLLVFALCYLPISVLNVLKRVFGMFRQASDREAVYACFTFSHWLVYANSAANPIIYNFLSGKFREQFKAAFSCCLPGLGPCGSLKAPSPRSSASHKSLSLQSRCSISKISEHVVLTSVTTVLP
TAAR1 agonist – human TAAR1 agonists, primary screen, Fluo-8 calcium fluorescence, CHO RD-HGA16 cells; Trace amine-associated receptor 1 (Homo sapiens), Q96RJ0; vehicle wells 0%, saturating PEA agonist 100%; activation, % at 3 µM; 360,000 tested, 0.99% active;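 active means activation above the mean activation of all test compounds in the run plus 3 SD, cut at about 38% in these data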
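System: CHO RD-HGA16 cells carrying human TAAR1 plus Gα16; Incubation: 17-24 h seeding, 75 min 37 °C dye, 30 min RT; Measured by: Fluo-8 fluorescence, 5 s baseline then 140 s kinetic read; Control set: DMSO and PEA EC100; Replication: single well for each compound.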
GPR7 antag – GPR7 receptor antagonists, primary screen, cell-based, fluorescence, single concentration; Neuropeptides B/W receptor type 1 (Homo sapiens), P48145; GPR7-expressing cells, fluorescence antagonist assay; inhibition, % at 4.4 µM; 290,000 tested, 1.1% active; AID 1861, 2009; in the data active means inhibition above about 16%, passing the limit was not always enough;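 further: cells stimulated with the agonist NPW; 0% = agonist with vehicle and 100% = vehicle without agonist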
Target sequence (P48145 whole entry, looked up): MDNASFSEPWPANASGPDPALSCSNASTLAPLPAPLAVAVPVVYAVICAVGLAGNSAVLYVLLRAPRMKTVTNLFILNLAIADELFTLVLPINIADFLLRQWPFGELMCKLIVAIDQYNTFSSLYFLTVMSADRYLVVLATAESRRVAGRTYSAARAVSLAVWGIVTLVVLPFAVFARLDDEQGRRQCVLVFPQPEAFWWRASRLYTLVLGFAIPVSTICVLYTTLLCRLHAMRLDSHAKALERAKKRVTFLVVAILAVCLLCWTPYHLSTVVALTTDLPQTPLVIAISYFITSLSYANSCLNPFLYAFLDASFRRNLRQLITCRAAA
CHO parental Ca – ATP-evoked calcium signal inhibitors, parental CHO, primary screen, counter-screen for OX1R antagonist project, cell-based, fluorescence, Fluo-8 calcium dye; inhibition, % at 5.6 µM; AID 463079, 2010; parental CHO-K1, ATP-induced calcium, Fluo-8 fluorescence; 330,000 tested, 0.63% active;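 active means inhibition above that plate's mean sample inhibition plus 3 SD, cut at about 26% in these data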;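 further: 0% = ATP-challenged DMSO wells and 100% = DMSO wells without ATP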
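Assay system: parental CHO cells; Read-out basis: percent inhibition of ATP-evoked calcium rise, normalized to controls; Benchmarks: ATP and no-ATP DMSO wells; Compound dosing: single nominal dose of 5.6 µM per compound; Signal: Fluo-8 calcium dye fluorescence; Also added: ATP as calcium-mobilizing challenge; Repeats: singlicate.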
OX1R antag-2 – antagonists of human orexin 1 receptor (OX1R); inhibition, % at 6.6 µM; Orexin/Hypocretin receptor type 1 (Homo sapiens), O43613; OX1R-expressing cells, FRET antagonist read-out; 330,000 tested, 1.8% active; in the data active means inhibition mostly above about 38%, no sharp cut-off; inactive means mostly below about 40%;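 further: 0% = agonist challenge alone and 100% = reference antagonist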
TAAR1 antagonist – human TAAR1 antagonists, primary screen, Fluo-8 calcium fluorescence, CHO RD-HGA16 cells; Trace amine-associated receptor 1 (Homo sapiens), Q96RJ0; inhibition, % at 3 µM; antagonist; 360,000 tested, 1.5% active;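 active means inhibition above a per-plate cutoff, the mean inhibition of test compounds on that plate plus 3 SD, cut at about 49% in these data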;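 further: 0% = DMSO plus EC80 beta-PEA response and 100% = DMSO alone without agonist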
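test system = CHO RD-HGA16 cells bearing hTAAR1 | replication = singlicate | controls = DMSO-only wells and EC80 β-PEA-stimulated wells | reagent = EC80 β-phenethylamine stimulus | read-out basis = percent inhibition of PEA-evoked calcium signal, max/basal emission ratio | schedule = seeding 17-24 h prior, 75-min 37 °C, 30-min RT dye loading | signal = kinetic Fluo-8 calcium fluorescence measurement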
TAAR1 nonsel count – nonselective antagonists in TAAR1 counter-screen cells, counter-screen for hTAAR1 antagonist project, cell-based, fluorescence, calcium | shares compounds with TAAR1 antagonist | counterscreen cell line, antagonist mode | inhibition, % at 3 µM | 2,400 tested, 77% active | AID 651780, 2012; in the data active means inhibition above about 22%;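 further: CHO-Ga16 host cells stimulated with ATP at an EC80 level; 0% = agonist EC80 plus vehicle and 100% = vehicle without agonist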
TAAR1 ant conf – human TAAR1 antagonists, retest of hits, confirmation, cell-based, fluorescence; inhibition, % at 3 µM; TAAR1-expressing cells, fluorescence antagonist read-out; 2,400 tested, 40% active; shares compounds with TAAR1 antagonist; in the data active means inhibition above about 49%;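 further: CHO-Ga16 host cells challenged with agonist PEA near its EC80; 0% = agonist at EC80 plus vehicle and 100% = vehicle with no agonist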
Ga16 ag counter – calcium activation in Ga16-expressing cells, counter-screen for TAAR1 antagonist project, cell-based, fluorescence; AID 651953, 2012; activation, % at 3 µM; shares compounds with TAAR1 antagonist; agonist counterscreen; 2,400 tested, 18% active; in the data active means activation above about 12%;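 further: 0% = vehicle wells and 100% = saturating stimulus response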
TAAR1 ag count – TAAR1 activation by candidate antagonists – cell-based, fluorescence, counter-screen for TAAR1 antagonist project; shares compounds with TAAR1 antagonist; hTAAR1 cell line, agonist mode; activation, % at 3 µM; 2,400 tested, 2% active; AID 651955, 2012; in the data active means activation above about 37%;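 further: CHO cells stably expressing TAAR1 with calcium dye readout; 0% = DMSO vehicle and 100% = full agonist response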
The depositor's hits bear a star; . = not tested or not shown. Sampled rows, rich in hits. Any-hit rate of the full collection: about 4.6%.

SMILES	OX1R antag-1	TAAR1 agonist	GPR7 antag	CHO parental Ca	OX1R antag-2	TAAR1 antagonist	TAAR1 nonsel count	TAAR1 ant conf	Ga16 ag counter	TAAR1 ag count
O=C(COc1ccc(Cl)cc1)Nc1cccc(-c2ccc(N3CCOCC3)nn2)c1	-25.4	13.0	.	-3.9	5.8	68.1*	32.5*	44.7	7.2	3.8
COC(=O)C1CCN(C(=O)COC(=O)CNS(=O)(=O)c2ccc(SC)c([N+](=O)[O-])c2)CC1	-23.9	-0.4	.	-5.2	48.7	-10.7	.	.	.	.
Nc1[nH]c(C(=O)c2ccc(Br)cc2)c(-c2c(F)cccc2F)c1C(=O)NCCc1c[nH]c2ccccc12	.	1.2	.	.	.	18.5	.	.	.	.
O=C(Nc1ccc2c(c1)CCCN2C(=O)c1ccccc1)c1ccccc1Br	-24.2	9.1	-5.9	-15.3	24.9	66.1*	30.9*	47.4	10.8	6.5
COc1cccc(C(=O)Oc2cc3c4c(c2)C(C)=CC(C)(C)N4C(=O)C3=O)c1	21.1	-1.7	3.7	16.4	21.9	24.4	.	.	.	.
CCc1nc2ccc(C(=O)N3CCCC(C(N)=O)C3)cn2c1N(C)Cc1ccc(OC)cc1 (stereo not drawn)	.	1.8	.	.	.	-21.3	.	.	.	.
CN(C)S(=O)(=O)c1cccc(NC(=O)c2c[nH]c3ccccc23)c1	-9.5	33.8	-10.3	-7.8	12.8	55.6*	23.8*	61.1*	10.5	53.9*
C=CC[C@@H](CC(=O)NCCO)C(=O)NC[C@H](OC(=O)[C@@H](CC=C)Cc1ccc(F)cc1)c1ccccc1	-1.0	30.7	.	-12.1	32.8	78.0*	31.5*	63.3*	12.7*	15.3
COc1ccc(Br)cc1CN1CCN(S(=O)(=O)Cc2ccccc2)CC1	-34.4	0.0	-2.5	-19.4	31.2	56.5*	5.5	36.8	5.2	12.4
Cc1c(-c2ccccc2)nc2ccccc2c1C(=O)OCC(=O)Nc1ncc(C(F)(F)F)cc1Cl	-18.3	5.0	-9.2	-25.4	6.2	53.4*	14.3	27.7	4.6	9.6
COCCN(Cc1ccccc1)C(=O)c1cc(-c2ccc(OC)c(OC)c2)nc2ccccc12	-20.1	4.0	-22.5	-24.8	26.9	62.2*	26.1*	44.6	5.6	8.7
C=CCOc1ccccc1CNCCc1ccc(S(N)(=O)=O)cc1	-19.3	4.0	5.9	-6.0	2.5	8.4	.	.	.	.
COc1ccc(-c2cc(-c3ccc(O)cc3)nc(N)c2C#N)cc1OC	-14.3	13.4	-0.5	-18.0	6.4	50.4*	26.2*	46.2	7.7	14.6
O=C(CSc1nnnn1C1CCCC1)NCCc1ccccc1	-18.0	27.4	-9.7	3.1	8.0	55.0*	10.1	72.6*	-0.1	52.3*
Nc1nc(/C=C/c2cccnc2)nc(-c2ccccc2O)n1	-6.7	33.1	-5.4	8.9	39.1	67.0*	32.4*	57.5*	14.5*	18.1
Nc1nc2c(ncn2[C@@H]2O[C@H](CNCC3=Cc4cc(O)ccc4OC3)[C@@H](O)[C@H]2O)c(=O)[nH]1	.	0.6	.	.	.	-10.1	.	.	.	.
COc1ccc(OC)c(CN2CCCC(C(=O)N3CCCCC3)C2)c1 (stereo not drawn)	-22.1	-3.0	-7.2	-6.9	6.2	106.2*	11.9	1.0	1.2	7.0
COc1cccc(C(=O)N2CCC[C@@H]2C(=O)N2CCC[C@H]2C(=O)NCc2ccccc2)c1	.	4.2	.	.	.	-22.4	.	.	.	.
COC(=O)c1cccc(OCCCN2CCC(C(O)(c3ccccc3)c3ccccc3)CC2)c1	.	22.6	.	.	.	7.3	.	.	.	.
O=C(NC(CC1=CCCCC1)c1ccccc1)C(F)(F)F (stereo not drawn)	.	-2.4	.	.	.	3.0	.	.	.	.
COc1ccc(CCC(=O)NCCS(=O)(=O)N2CCN(c3ccc(OC)cc3)CC2)cc1	-8.2	19.2	-18.6	-23.8	12.8	62.2*	28.9*	54.0*	15.3*	16.7
O=S(=O)(c1ccccc1)C(Br)S(=O)(=O)c1ccccc1	.	3.6	.	.	.	-1.1	.	.	.	.
COc1cccc(/C(C)=N/Nc2ccc(S(=O)(=O)N3CCCCC3)cn2)c1	-33.6	-3.4	.	-14.3	2.4	14.4	.	.	.	.
COc1cc(C(=O)OCCc2cc3ccccc3c(=O)o2)cc(OC)c1OC	7.0	8.7	.	-23.1	13.9	64.9*	26.9*	39.1	8.3	4.7
COc1cc(OC)cc(C(=O)Nc2cccc(-c3ccc(N4CCOCC4)nn3)c2)c1	-26.2	11.4	.	-12.5	5.3	54.6*	35.3*	39.1	5.7	7.6
SMILES	OX1R antag-1	TAAR1 agonist	GPR7 antag	CHO parental Ca	OX1R antag-2	TAAR1 antagonist	TAAR1 nonsel count	TAAR1 ant conf	Ga16 ag counter	TAAR1 ag count
COc1cc(C(=O)Nc2ccc([N+](=O)[O-])cn2)cc(OC)c1OC	-18.5	0.8	-7.2	-2.0	17.1	-16.8	.	.	.	.
Cc1ccccc1OCc1nnc(SCC(=O)O)n1Cc1ccccc1	-2.6	-1.4	1.2	-12.0	14.2	14.1	.	.	.	.
COc1ccccc1CCn1cnc(-c2cccc(F)c2)c1C(C)C	.	14.1	.	.	.	40.2	.	.	.	.
O=C1NC(=S)S/C1=C/c1ccc(N2CCOCC2)o1	0.6	.	-8.1	-2.8	29.4	.	.	.	.	.
Nc1nc(-c2cc(O)ccc2[N+](=O)[O-])cc(-c2ccccc2)c1[N+](=O)[O-]	.	14.2	-8.7	.	.	48.9*	24.0*	39.9	5.6	3.1
CC(=O)C1=C(C)N(Cc2ccc(F)cc2)C(=S)NC1c1ccc(Cl)cc1 (stereo not drawn)	.	-1.4	.	.	.	26.4	.	.	.	.
COc1ccc(OC)c(NC(=O)C2(C)CCN2Cc2cccc(OC)c2F)c1 (stereo not drawn)	.	-0.5	.	.	.	51.4*	15.1	29.9	1.2	-1.5
O=C(O)[C@H]1CCCC[C@H]1C(=O)Nc1ccc(S(=O)(=O)N2CCOCC2)cc1	-10.0	0.8	-11.5	-4.7	20.7	-10.4	.	.	.	.

Assay outcomes deposited in PubChem by The Scripps Research Institute Molecular Screening Center.
